Reference: publication PMC10245921 (bioRxiv, 2023)
“And” between values parts separate entries of the source, which are not always exact repeats. Equal values may be shown once. Where no end group is shown, it is not given here. The star is where a group is joined. FITC = O=C1OC2(c3ccc(O)cc3Oc3cc(O)ccc32)c2ccc(NC(=S)*)cc21

B1: FITC-conjugated CD44 peptide (SRRRCGQKKKLVINSGNGAVEDYK-FITC) (peptide)
peptide: SRRRCGQKKKLVINSGNGAVEDYK(FITC)

Columns and labels:
MSN–CD44 interaction = MSN–CD44 interaction (Homo sapiens, UniProt P26038); assay: MSN–CD44 TR-FRET assay; format: binding; details: for IC50: IC50, confirmatory TR-FRET dose response, Fig. 4D, primary hits; for increase in potency relative to compound 2: MSN–CD44 TR-FRET
MSN = MSN (Homo sapiens, UniProt P26038); assay: Thermal shift assay of MSN with compounds; format: binding; details: two experiments
Procedure, shortened: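 Precipitate is removed by centrifugation, then the mix is incubated 30 min at RT. Sypro Orange is added at 20x and the sample ramped 25→95 °C at 1 °C/min. Tm comes from a Boltzmann fit; ΔTm versus DMSO is averaged over two experiments.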

MSN FERM domain = MSN FERM domain (Homo sapiens, UniProt P26038); assay: Surface plasmon resonance; format: binding
Procedure, shortened: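 MSN FERM domain is amine-coupled to a CM5 chip in acetate pH 4, to 4000 RU. Multi-cycle kinetics use test compound at 0.5–8 μM. KD comes from a 1:1 binding model fit.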

[1] = target: LgBiT-MSN(T588D) and SmBit-CD44 (Homo sapiens, UniProt P26038, T558D); assay: NanoBiT split luciferase assay in live cells; format: cell-based
Procedure, shortened: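 HEK293T cells (DMEM, 10% FBS, penicillin/streptomycin, 37 °C, 5% CO2) are seeded at 6000 cells/well. Next day they are transfected with CD44-SmBiT (C-terminal) and LgBiT-MSN(T558D) (N-terminal) plasmids, 20 ng and 5 ng, using Fugene HD; LgBiT-MSN(T558A) is the negative control. After 18 h, 2-fold dilutions of test compound (6.25–0.098 μM, DMSO) are added for 3 h. Nano-Glo Live Cell Reagent is added for 20 min at 37 °C, then luminescence is read. Two independent experiments.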

[2] = target: GST-tagged MSN and Flag-tagged CD44 (Homo sapiens, UniProt P26038); assay: GST-pull down assay in cell lysates; format: binding; details: full length proteins in cell lysates
Procedure, shortened: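 HEK293 cells co-express full-length GST-MSN and Venus-Flag-CD44; Venus marks CD44 expression. Lysates are diluted in 10 mM HEPES pH 7.5, 150 mM NaCl, 0.25% Triton X-100 with protease and phosphatase inhibitors. They are dose-treated with test compound in DMSO, rotating 1 h at 4 °C, then captured on GST resin for 1.5 h at 4 °C and washed three times. SDS-PAGE and immunoblotting detect Flag (CD44) and GST (MSN). Two experiments.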

[3] = Solubility by nephelometry; format: physicochemical
SYK-FCER1G = SYK-FCER1G (Homo sapiens, UniProt P43405); assay: SYK TR-FRET counter screen; format: binding
[4] = target: 6His-tagged FERM domain of human MSN (residues 1–345), wild type (human, UniProt P26038 1-345); assay: FRET or BRET
[5] = target: FERM domain of human MSN (residues 1–345), wild type, 6His tag cleaved (human, UniProt P26038 1-345); assay: FRET or BRET
[6] = target: B1; assay: FRET or BRET
[7] = IC50, CD44–MSN interaction in live cells (approximate), NanoBiT, live cells

Chain of GST-tagged MSN and Flag-tagged CD44 (P26038 whole entry): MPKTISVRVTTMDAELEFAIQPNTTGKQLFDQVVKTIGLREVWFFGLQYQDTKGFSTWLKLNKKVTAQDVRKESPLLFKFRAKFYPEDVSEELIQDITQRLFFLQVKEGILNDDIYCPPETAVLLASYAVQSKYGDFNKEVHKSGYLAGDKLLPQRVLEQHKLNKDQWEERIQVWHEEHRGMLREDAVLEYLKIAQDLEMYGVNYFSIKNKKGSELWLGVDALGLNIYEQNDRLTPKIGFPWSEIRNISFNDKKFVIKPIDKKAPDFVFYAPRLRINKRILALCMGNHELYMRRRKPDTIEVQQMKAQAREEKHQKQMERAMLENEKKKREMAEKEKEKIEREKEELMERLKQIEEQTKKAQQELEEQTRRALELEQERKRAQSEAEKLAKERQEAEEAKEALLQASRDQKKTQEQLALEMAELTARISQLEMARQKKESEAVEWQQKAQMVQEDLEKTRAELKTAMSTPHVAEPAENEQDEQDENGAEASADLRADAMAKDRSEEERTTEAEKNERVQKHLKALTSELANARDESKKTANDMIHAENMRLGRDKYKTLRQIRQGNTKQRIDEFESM
Chain of LgBiT-MSN(T588D) and SmBit-CD44 (P26038 whole entry T558D): as the sequence (P26038 whole entry) above, with T558D counted along it
Chain of MSN (P26038 1-345): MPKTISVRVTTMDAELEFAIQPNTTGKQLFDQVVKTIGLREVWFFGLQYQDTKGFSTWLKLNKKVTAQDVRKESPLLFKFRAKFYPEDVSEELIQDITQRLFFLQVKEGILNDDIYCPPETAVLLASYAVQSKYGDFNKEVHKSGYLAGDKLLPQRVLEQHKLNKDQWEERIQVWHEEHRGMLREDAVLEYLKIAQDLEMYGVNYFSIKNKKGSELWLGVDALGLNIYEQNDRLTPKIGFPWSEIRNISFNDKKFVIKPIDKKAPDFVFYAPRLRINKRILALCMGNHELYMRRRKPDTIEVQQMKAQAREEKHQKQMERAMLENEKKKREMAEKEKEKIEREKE
Chain of MSN–CD44 interaction (P26038 1-345): as above
Chain of MSN FERM domain (P26038 1-345): as above

Q: With `Nc1ccc(C(=O)Nc2ccc(-c3nc4ccc(NC(=O)c5ccc(N)cc5)cc4s3)cc2)cc1.O=C(O)C(F)(F)F.O=C(O)C(F)(F)F` [Compound 1, 4-amino-N-(4-(6-(4-aminobenzamido)benzo[d]thiazol-2-yl)phenyl)benzamide bis(2,2,2-trifluoroacetate)] as the molecule, how does the IC50 (MSN–CD44 interaction) read?
A: 5000 to 20000 nM

Q: What about the “av. ΔTm of MSN compared to DMSO alone” value (MSN; at 20 μM) of the same molecule?
A: 1–2 °C

Q: And the Kd (MSN FERM domain)?
A: 4200 nM

Q: And the IC50 [1, 7]?
A: ~600 nM

Q: And the IC50 ([1]; IC50, NanoBiT bioluminescence assay, HEK293 cells, 2 independent experiments)?
A: 570 nM and 690 nM

Q: What about the “activity in GST-pulldown assay” value [2] of the same molecule?
A: active

Q: Which IC50 (MSN–CD44 interaction) does the source give for `COc1ccccc1C(=O)Nc1ccc(-c2nc3ccccc3[nH]2)cc1` [Compound 2, N-(4-(1H-benzo[d]imidazol-2-yl)phenyl)-2-methoxybenzamide] here?
A: 5000 to 20000 nM

Q: What about the “av. ΔTm of MSN compared to DMSO alone” value (MSN; at 20 μM) of the same molecule?
A: 1–2 °C

Q: What about the Kd (MSN FERM domain) of the same molecule?
A: 700 nM

Q: What about the IC50 [1, 7] of the same molecule?
A: ~200 nM

Q: And the “solubility in aqueous/PBS buffer” value [3]?
A: low solubility

Q: And the “activity in GST-pulldown assay” value [2]?
A: active

Q: What does the source list for `COc1ccc(C(=O)Nc2ccc(-c3nc4ccccc4[nH]3)cc2)c(OC)c1` [Compound 2a, N-(4-(1H-benzo[d]imidazol-2-yl)phenyl)-2,4-dimethoxybenzamide]?
A: increase in potency relative to compound 2 (MSN–CD44 interaction): 8 fold; av. ΔTm of MSN compared to DMSO alone (MSN; at 50 μM): 1.3 °C; solubility in aqueous/PBS buffer [3]: improved solubility; activity in the counter screen (SYK-FCER1G): no activity; activity in GST-pulldown assay [2]: able to inhibit

Q: Which “increase in potency relative to compound 2” value (MSN–CD44 interaction) does the source give for `O=C(Nc1ccc(-c2nc3ccccc3[nH]2)cc1)c1cccc(Cl)c1` [Compound 2b, N-(4-(1H-benzo[d]imidazol-2-yl)phenyl)-3-chlorobenzamide] here?
A: 2 fold

Q: What about the “av. ΔTm of MSN compared to DMSO alone” value (MSN; at 50 μM) of the same molecule?
A: 1.2 °C

Q: And the “solubility in aqueous/PBS buffer” value [3]?
A: improved solubility

Q: What about the “activity in the counter screen” value (SYK-FCER1G) of the same molecule?
A: no activity

Q: What about the “activity in GST-pulldown assay” value [2] of the same molecule?
A: able to inhibit

Q: Does B1 bind [4]?
A: binds

Q: Does B1 bind [5]?
A: binds

B2: FERM domain of human MSN (1–345) H288A, 6His tag cleaved (domain or fragment)
chain: MPKTISVRVTTMDAELEFAIQPNTTGKQLFDQVVKTIGLREVWFFGLQYQDTKGFSTWLKLNKKVTAQDVRKESPLLFKFRAKFYPEDVSEELIQDITQRLFFLQVKEGILNDDIYCPPETAVLLASYAVQSKYGDFNKEVHKSGYLAGDKLLPQRVLEQHKLNKDQWEERIQVWHEEHRGMLREDAVLEYLKIAQDLEMYGVNYFSIKNKKGSELWLGVDALGLNIYEQNDRLTPKIGFPWSEIRNISFNDKKFVIKPIDKKAPDFVFYAPRLRINKRILALCMGNAELYMRRRKPDTIEVQQMKAQAREEKHQKQMERAMLENEKKKREMAEKEKEKIEREKE
Q: Which “fold higher concentration than wild type needed to inhibit” value [6] does the source give for B2 here?
A: 10 fold

B3: FERM domain of human MSN (1–345) L281R, 6His tag cleaved (domain or fragment)
chain: MPKTISVRVTTMDAELEFAIQPNTTGKQLFDQVVKTIGLREVWFFGLQYQDTKGFSTWLKLNKKVTAQDVRKESPLLFKFRAKFYPEDVSEELIQDITQRLFFLQVKEGILNDDIYCPPETAVLLASYAVQSKYGDFNKEVHKSGYLAGDKLLPQRVLEQHKLNKDQWEERIQVWHEEHRGMLREDAVLEYLKIAQDLEMYGVNYFSIKNKKGSELWLGVDALGLNIYEQNDRLTPKIGFPWSEIRNISFNDKKFVIKPIDKKAPDFVFYAPRLRINKRIRALCMGNHELYMRRRKPDTIEVQQMKAQAREEKHQKQMERAMLENEKKKREMAEKEKEKIEREKE
Q: With B3 as the molecule, how does the “fold higher concentration than wild type needed to inhibit” value [6] read?
A: 10 fold
